Assay results from ChEMBL document CHEMBL5236607, “Membrane-Active Cyclic Amphiphilic Peptides: Broad-Spectrum Antibacterial Activity Alone and in Combination with Antibiotics” (J Med Chem, 2022).
The source made the active and inactive calls. No cut-off for these calls is given here. Peptide text beside a SMILES is read from it.

What was measured:
Staphylococcus aureus [1] = assay: Bactericidal activity against methicillin resistant Staphylococcus aureus assessed as reduction in bacterial cells at 4 times MIC after 2 hrs by time kill assay; format: functional; design: scale not given: the % may be the effect or the level left
Summary of the method: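 Time-kill in Müller–Hinton media. […] Aliquots taken at 0–24 h, serially diluted and plated on MH agar. CFU counted after 24 h at 37 °C. Two independent experiments in triplicate.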

Staphylococcus aureus [2] = assay: Induction of resistance development in Staphylococcus aureus ATCC 29213 assessed as increase in MIC by microtiter plate reader assay; format: functional, organism-based
Summary of the method: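 Serial passage resistance assay with 2-fold microdilution MICs in 96-well plates. Each passage takes the well with the highest concentration still permitting growth, adjusts it to 0.5 McFarland, and dilutes it to a final 5 × 10^5 CFU/mL for the next passage. Eighteen passages; MIC recorded at each. Triplicate.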

Klebsiella pneumoniae [3] = assay: Antibacterial activity against multidrug resistant Klebsiella pneumoniae 1188718 after 24 hrs by microbroth dilution method; format: functional
Pseudomonas aeruginosa = assay: Synergistic antibacterial activity against Pseudomonas aeruginosa ATCC […] incubated for 24 hrs in presence of tobramycin by checkerboard assay; format: functional
Klebsiella pneumoniae [4] = assay: Antibacterial activity against carbapenem resistant Klebsiella pneumoniae ATCC BAA 1705 after 24 hrs by microbroth dilution method; format: functional
Staphylococcus aureus [5] = assay: Synergistic antibacterial activity against methicillin resistant Staphylococcus aureus ATCC BAA-1556 assessed as fractional inhibitory concentration incubated for 24 hrs in presence of tobramycin by checkerboard assay; format: functional
Summary of the method: (§1)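 Checkerboard assay. Inoculum from an LB overnight culture at 0.5 McFarland, diluted 1/150 in MH media. […] Incubated 37 °C for 24 h. FICI = MIC combination/MIC alone summed over both agents. Triplicate.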

Escherichia coli [6] = assay: Synergistic antibacterial activity against Escherichia coli ATCC 25922 assessed as fractional inhibitory concentration index incubated for 24 hrs in presence of tobramycin by checkerboard assay; format: functional
Summary of the method: (§2)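 Checkerboard assay in MH broth. Inoculum from an LB overnight culture set to 0.5 McFarland and diluted 1/150. […] Each agent was also titrated alone. Incubation 24 h at 37 °C. FIC = combination MIC/individual MIC; FICI = sum of the FICs. Triplicate.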

Escherichia coli [7] = assay: Synergistic antibacterial activity against Escherichia coli ATCC 25922 assessed as fractional inhibitory concentration incubated for 24 hrs in presence of tobramycin by checkerboard assay; format: functional; summary of the method: as §2
Cell membrane = assay: Membrano-lytic activity against methicillin resistant Staphylococcus aureus assessed as change in morphology at 4 times MIC after 1 hr by SEM analysis; format: subcellular
[8] = Membrano-lytic effect in bacterial inner membrane mimic DOPC/DOPG (7:3) large unilamellar vesicles assessed as calcein leakage measured upto 100 mins by multimode microplate reader assay; format: cell membranes; details: dose 5-50 µg/ml
Summary of the method: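 Calcein (70 mM) loaded into extruded 100 nm LUVs: DOPC:DOPG 7:3 (w/w) as the bacterial mimic, DOPC/cholesterol 10:1 (w/w) as the mammalian mimic. Free dye removed by gel filtration. Liposomes at 40 μM final lipid in PBS mixed 1:1 with peptide (5–50 μg/mL). Fluorescence (ex 490/em 520 nm) read every 10 min for 100 min; Triton X-100 defines 100% release. Triplicate.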

Escherichia coli [9] = assay: Synergistic antibacterial activity against Escherichia coli ATCC 25922 fractional inhibitory concentration index incubated for 24 hrs in presence of meropenem by checkerboard assay; format: functional; summary of the method: as §1
Escherichia coli [10] = assay: Synergistic antibacterial activity against Escherichia coli ATCC 25922 incubated for 24 hrs in presence of meropenem by checkerboard assay; format: functional; summary of the method: as §2

| Compound | Activity (Staphylococcus aureus [1]) | Activity (Staphylococcus aureus [2]) | MIC (Klebsiella pneumoniae [3]) | MIC (Pseudomonas aeruginosa) | MIC (Klebsiella pneumoniae [4]) | FIC (Staphylococcus aureus [5]) | fractional inhibitory concentration index (FICI) (Escherichia coli [6]) | FIC (Escherichia coli [7]) | Activity (Cell membrane) | Activity [8] | fractional inhibitory concentration index (FICI) (Escherichia coli [9]) | MIC (Escherichia coli [10]) |
| --- | --- | --- | --- | --- | --- | --- | --- | --- | --- | --- | --- | --- |
| N=C(N)NCCC[C@@H]1NC(=O)[C@H](CCCNC(=N)N)NC(=O)[C@H](CCCNC(=N)N)NC(=O)[C@H](Cc2c[nH]c3ccccc23)NC(=O)[C@H](Cc2c[nH]c3ccccc23)NC(=O)[C@H](Cc2c[nH]c3ccccc23)NC(=O)[C@H](Cc2c[nH]c3ccccc23)NC(=O)[C@H](CCCNC(=N)N)NC(=O)[C@H](CCCNC(=N)N)NC1=O | 100% | inactive | > 64 µg/mL | 0.125 µg/mL | > 64 µg/mL | 0.25 | 0.5 | 0.25 | Active | Dose-Dependent Effect |  |  |
| N=C(N)NCCC[C@@H]1NC(=O)[C@H](CCCNC(=N)N)NC(=O)[C@H](CCCNC(=N)N)NC(=O)[C@H](CCCNC(=N)N)NC(=O)[C@H](Cc2c[nH]c3ccccc23)NC(=O)[C@H](Cc2c[nH]c3ccccc23)NC(=O)[C@H](Cc2c[nH]c3ccccc23)NC(=O)[C@H](Cc2c[nH]c3ccccc23)NC(=O)[C@H](CCCNC(=N)N)NC(=O)[C@H](CCCNC(=N)N)NC1=O (cyclo(RRRRRRWWWW)) |  |  |  |  |  |  |  |  |  |  | 0.375 | 0.125 µg/mL |
